Data published in ChEMBL document CHEMBL4689842, “EUbOPEN Chemogenomics Library wave 1” (2021).
Values joined by “and” are separate entries in the source; they are usually repeats but may differ in a detail not shown here. Equal values may be shown once.

Tested on: HEK-293T
Test: Multiplex assay against HEK293T;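 on Population Tubulin-Different-Phenotype (%): share of the cells with healthy nuclei that show this phenotype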
Assay type: toxicity, cell-based
Conditions: human
In short: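 Values for tubulin, mitochondrial-mass and membrane-permeability phenotypes are per cents of cells with healthy nuclei. These cells were identified by CellPathfinder machine-learning gating of live cells that had been stained at seeding with Hoechst33342, BioTracker Green Microtubule Cytoskeleton Dye, MitoTracker Red and Annexin V Alexa Fluor 680 and imaged on a CQ1 microscope at 37°C and 5% CO2 after compound addition. The gating first set Hoechst high-intensity objects apart from normal cells, then split normal cells into healthy, pyknosed or fragmented nuclei, and pyknosed cells into mitotic or apoptotic.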

[1] = 12 h, 1 µM, compound concentration 1 uM, replicate 1
[2] = 12 h, 1 µM, compound concentration 1 uM, replicate 2
[3] = 12 h, 10 µM, compound concentration 10 uM, replicate 1
[4] = 12 h, 10 µM, compound concentration 10 uM, replicate 2
[5] = 24 h, 1 µM, compound concentration 1 uM, replicate 1
[6] = 24 h, 1 µM, compound concentration 1 uM, replicate 2
[7] = 24 h, 10 µM, compound concentration 10 uM, replicate 1
[8] = 24 h, 10 µM, compound concentration 10 uM, replicate 2
[9] = 48 h, 10 µM, compound concentration 10 uM, replicate 1
[10] = 48 h, 10 µM, compound concentration 10 uM, replicate 2

SMILES: CCOC(=O)Nc1cc(-c2ccc(C)c(NS(C)(=O)=O)c2)nn2c(C)nnc12
- Population Apoptotic (%) [1]: 18%
- Population Fragmented Nuclei (%) [1]: 13%
- Population Healthy Nuclei (%) [1]: 68%
- Population Hoechst High Intensity Objects (%) [1]: 9%
- Population Membrane Permeable-Phenotype (%) [1]: 3%
- Population Mitochondria Different-Phenotype (%) [1]: 3%
- Population Mitotic Cells (%) [1]: 81%
- Population Normal (%) [1]: 90%
- Population Pyknosed Nuclei (%) [1]: 17%
- Population Tubulin-Different-Phenotype (%) [1]: 2%
- Total Cell Count [1]: 561
- Population Apoptotic (%) [2]: 12%
- Population Fragmented Nuclei (%) [2]: 10%
- Population Healthy Nuclei (%) [2]: 87%
- Population Hoechst High Intensity Objects (%) [2]: 2%
- Population Membrane Permeable-Phenotype (%) [2]: 0%
- Population Mitochondria Different-Phenotype (%) [2]: 6%
- Population Mitotic Cells (%) [2]: 87%
- Population Normal (%) [2]: 97%
- Population Pyknosed Nuclei (%) [2]: 2%
- Population Tubulin-Different-Phenotype (%) [2]: 0%
- Total Cell Count [2]: 1857
- Population Apoptotic (%) [3]: 44% and 28%
- Population Fragmented Nuclei (%) [3]: 19% and 8%
- Population Hoechst High Intensity Objects (%) [3]: 12% and 6%
- Population Membrane Permeable-Phenotype (%) [3]: 0% and 2%
- Population Mitotic Cells (%) [3]: 55% and 71%
- Population Normal (%) [3]: 88% and 93%
- Total Cell Count [3]: 275 and 719
- Population Apoptotic (%) [4]: 4% and 3%
- Population Fragmented Nuclei (%) [4]: 16%
- Population Healthy Nuclei (%) [4]: 79% and 50%
- Population Hoechst High Intensity Objects (%) [4]: 3% and 4%
- Population Mitochondria Different-Phenotype (%) [4]: 6% and 8%
- Population Mitotic Cells (%) [4]: 95% and 96%
- Population Normal (%) [4]: 96% and 95%
- Population Tubulin-Different-Phenotype (%) [4]: 1%
- Population Apoptotic (%) [5]: 13%
- Population Fragmented Nuclei (%) [5]: 11%
- Population Healthy Nuclei (%) [5]: 78%
- Population Hoechst High Intensity Objects (%) [5]: 7%
- Population Membrane Permeable-Phenotype (%) [5]: 4%
- Population Mitochondria Different-Phenotype (%) [5]: 2%
- Population Mitotic Cells (%) [5]: 86%
- Population Normal (%) [5]: 92%
- Population Pyknosed Nuclei (%) [5]: 9%
- Population Tubulin-Different-Phenotype (%) [5]: 0%
- Total Cell Count [5]: 702
- Population Apoptotic (%) [6]: 6%
- Population Fragmented Nuclei (%) [6]: 32%
- Population Healthy Nuclei (%) [6]: 65%
- Population Hoechst High Intensity Objects (%) [6]: 4%
- Population Membrane Permeable-Phenotype (%) [6]: 0%
- Population Mitochondria Different-Phenotype (%) [6]: 1%
- Population Mitotic Cells (%) [6]: 93%
- Population Normal (%) [6]: 95%
- Population Pyknosed Nuclei (%) [6]: 2%
- Total Cell Count [6]: 3024
- Population Apoptotic (%) [7]: 42% and 17%
- Population Fragmented Nuclei (%) [7]: 16% and 17%
- Population Healthy Nuclei (%) [7]: 34% and 77%
- Population Hoechst High Intensity Objects (%) [7]: 9% and 6%
- Population Membrane Permeable-Phenotype (%) [7]: 1% and 6%
- Population Mitotic Cells (%) [7]: 57% and 82%
- Population Normal (%) [7]: 90% and 93%
- Population Tubulin-Different-Phenotype (%) [7]: 1% and 2%
- Population Healthy Nuclei (%) [8]: 68% and 53%
- Population Hoechst High Intensity Objects (%) [8]: 2% and 5%
- Population Mitochondria Different-Phenotype (%) [8]: 1%
- Population Mitotic Cells (%) [8]: 98% and 95%
- Population Normal (%) [8]: 97% and 94%
- Population Apoptotic (%) [9]: 38%
- Population Fragmented Nuclei (%) [9]: 19%
- Population Healthy Nuclei (%) [9]: 48%
- Population Hoechst High Intensity Objects (%) [9]: 11%
- Population Membrane Permeable-Phenotype (%) [9]: 1%
- Population Mitochondria Different-Phenotype (%) [9]: 4%
- Population Mitotic Cells (%) [9]: 61%
- Population Normal (%) [9]: 88%
- Population Pyknosed Nuclei (%) [9]: 32%
- Population Tubulin-Different-Phenotype (%) [9]: 1%
- Total Cell Count [9]: 380
- Population Apoptotic (%) [10]: 4%
- Population Fragmented Nuclei (%) [10]: 9%
- Population Healthy Nuclei (%) [10]: 83%
- Population Hoechst High Intensity Objects (%) [10]: 2%
- Population Mitochondria Different-Phenotype (%) [10]: 0%
- Population Mitotic Cells (%) [10]: 95%
- Population Normal (%) [10]: 97%
- Population Pyknosed Nuclei (%) [10]: 7%
- Population Tubulin-Different-Phenotype (%) [10]: 0%
- Total Cell Count [10]: 566
